Test [1] concerns the target T1, Human immunodeficiency virus type 1 integrase (Human immunodeficiency virus 1, UniProt Q7ZJM1). The test can be described thus: Concentration to inhibit strand transfer of wild type Human immuno deficiency virus-1 integrase. The gist of the method:
(§1)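 Recombinant wild-type IN, 200 nM final, preincubated with inhibitor at 30 °C for 30 min. 20 nM 5′-32P-labeled 21-mer duplex substrate then added for 1 h. Quenched with formamide loading dye. 19-mer or strand-transfer product fraction gave percent inhibition. IC50 from log concentration versus percent inhibition.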

Test [2] deals with T1, Human immunodeficiency virus type 1 integrase. The test can be described thus: Concentration to inhibit 3' processing of wild type Human immuno deficiency virus-1 integrase. In outline: as §1
Test [3] shares this target. The test can be described thus: Concentration to inhibit 3' processing of wild type Human immunodeficiency virus-1 integrase. The gist of the method:
as §1

Test [4] has the same target. As to the kind of experiment: Concentration to inhibit strand transfer of wild type Human immunodeficiency virus-1 integrase. In outline:
as §1

The target is the same in test [5]. The test can be described thus: Concentration to inhibit 3' processing of soluble mutant (F185K, C280S) of wild type Human immunodeficiency virus-1 integrase. In outline:
(§2)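 Integrase (200 nM final) is preincubated with inhibitor for 30 min at 30 °C in buffer with MOPS pH 7.2, HEPES pH 7.5, 7.5 mM MnCl2, 50 mM NaCl, BSA, DTT, 2-mercaptoethanol, glycerol, EDTA and 10% DMSO. Then 20 nM 5′-32P-labelled 21-mer duplex substrate is added for 1 h, and the reaction is quenched with formamide/EDTA dye. The fraction converted to 19-mer (3′-processing) or to strand-transfer products gives percent inhibition, and IC50 comes from log concentration versus percent inhibition.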

Test [6] shares this target. The test can be described thus: Concentration to inhibit strand transfer of soluble mutant (F185K, C280S) of wild type Human immunodeficiency virus-1 integrase. In outline: as §2

In the case of `O=C(NCc1ccco1)c1cc(C(=O)NCc2ccco2)cc(C(=O)NCc2ccco2)c1`, the IC50 came out at 8 µM in test [1] and 37 µM in test [2].

In the case of `COc1ccc(NS(=O)(=O)c2cccc(C(=O)Nc3ccccc3C(=O)O)c2)cc1`, the results for the IC50 in test [1] and in test [2] were 300 µM and 355 µM, respectively.

Consider `COC(=O)c1sccc1NC(=O)c1ccc(C(=O)Nc2ccsc2C(=O)OC)cc1`, for which the values for the IC50 in test [3] and in test [4] were above 100 µM and 97 µM, respectively.

Consider `O=C(c1ccccc1)c1ccc(OCC(O)COc2ccc(C(=O)c3ccccc3)c(O)c2)cc1O`, for which the half-inhibitory concentration (IC50) in test [1] and in test [2] was above 100 µM in each case.

For `COc1ccc2[nH]c(SCC(=O)Nc3ccc(O)c(C(=O)O)c3)nc2c1`, the concentration for half-maximal inhibition (IC50) in test [1] and in test [2] was above 100 µM each time.

Take `O=C(Nc1ccc(Cc2ccc(NC(=O)c3cccs3)c(C(=O)O)c2)cc1C(=O)O)c1cccs1`: the IC50 in test [3] stood at 63 µM; in test [4], 38 µM.

In the case of `O=C(N/N=C/c1ccc(O)cc1O)c1cc(C2CC2)[nH]n1`, the IC50 in test [1] is 43 µM; in test [2], 177 µM.

`O=C(NCc1cccc(CNC(=O)C(=O)NCc2ccco2)c1)C(=O)NCc1ccco1`: the IC50 is 1000 µM in test [5], 40 µM in test [6], above 100 µM in test [1] and above 100 µM in test [2].

Consider `CCN(CC)c1ccc(/C=N/Nc2nonc2N)c(O)c1`, for which the concentration for half-maximal inhibition (IC50) in test [3] and in test [4] was above 100 µM each time.

For `CCc1cc(/C=N/CC/N=C/c2cc(CC)sc2S)c(S)s1`, the IC50 in test [5] was above 100 µM; in test [6], 6 µM; in test [1], 21 µM; in test [2], above 100 µM.

In the case of `O=C(O)c1cc(NS(=O)(=O)c2ccc(NCCCN3CCOCC3)c([N+](=O)[O-])c2)cc(C(=O)O)c1`, the values for the IC50 in test [1] and in test [2] were 100 µM and 140 µM, respectively.

Take `COc1ccc(C(=O)Nc2ccc(Cc3ccc(NC(=O)c4ccc(OC)cc4)c(O)c3)cc2O)cc1`: the IC50 in test [1] and in test [2] was above 100 µM each time.

Consider `CCOc1ccc2[nH]c(SCC(=O)Nc3cc(C(=O)O)cc(C(=O)O)c3)nc2c1`, for which the IC50 in test [3] and in test [4] was above 100 µM in each case.

On to `Cc1ccc(NC(=O)C(=O)NCc2ccc(/C=N\NC(=O)C(=O)Nc3cc(Cl)ccc3C)o2)cc1C`, for which the IC50 is 510 µM in test [5], 70 µM in test [6], above 100 µM in test [1] and above 100 µM in test [2].

On to `CCOC(=O)c1cc(C(=O)OCC)c(SCC(=O)Nc2ccc(Br)cc2)nc1O`, for which the concentration for half-maximal inhibition (IC50) in test [1] and in test [2] was above 100 µM in each case.

Consider `O=C(Nc1ccc(Cc2ccc(O)c(NC(=O)c3ccccc3F)c2)cc1O)c1ccccc1F`, for which the IC50 in test [3] is above 100 µM; in test [5], 205 µM; in test [6], 33 µM; in test [4], above 100 µM.

`COc1cc(/C=N/NC(=O)c2cc(C3CC3)[nH]n2)ccc1O`: the IC50 in test [1] and in test [2] was above 100 µM throughout.

On to `O=C(Nc1ccc(Cc2ccc(NC(=O)c3cccc([N+](=O)[O-])c3)c(C(=O)O)c2)cc1C(=O)O)c1cccc([N+](=O)[O-])c1`, for which the IC50 in test [3] is 15 µM; in test [4] it was 13 µM.

For the compound `COC(=O)C1=C(O)/C(=C\c2ccc(CNC(=O)C(=O)Nc3ccc(C)cc3)o2)N=C1C`, the results for the IC50 in test [3] and in test [4] were above 100 µM and 81 µM, respectively.

Turning to `CCOC(=O)C(=O)NCc1ccc(/C=C2/N=C(C)C(C(=O)OCC)=C2O)o1`, the IC50 in test [3] and in test [4] was above 100 µM in each case.

Consider `C/C(CC(=O)Nc1c(C)cc(C)cc1C)=N\NC(=O)c1ccc(O)cc1O`, for which the IC50 was above 1000 µM in test [3] and 150 µM in test [4].

Regarding `COC(=O)c1cc(NS(=O)(=O)c2ccc(NCc3cccnc3)c(N)c2)cc(C(=O)OC)c1`, the IC50 in test [1] and in test [2] was above 100 µM throughout.

For the compound `O=C(O)c1cc(NS(=O)(=O)c2ccc(NCc3ccccc3)c([N+](=O)[O-])c2)cc(C(=O)O)c1`, the results for the IC50 in test [3] and in test [4] were above 100 µM and 66 µM, respectively.

Values taken from ChEMBL document CHEMBL1142702, “Dynamic receptor-based pharmacophore model development and its application in designing novel HIV-1 integrase inhibitors” (J Med Chem, 2005).
